Experimental data reported in ChEMBL document CHEMBL1138239, “Probing molecular interactions within class II MHC Aq/glycopeptide/T-cell receptor complexes associated with collagen-induced arthritis” (2007).
*1 amine or outer side, *2 acyl side, *3 side chain or, on linkers, in order; H or OH if unused. Where a SMILES comes first, the peptide text is derived from it. [ ]: non-standard residue; d: D form. X4 = NC[C@@H](CC[C@H](N[*:1])C(=O)[*:2])O[C@@H]1O[C@H](CO)[C@H](O)[C@H](O)[C@H]1O; X2 = C[C@H](N[*:1])C(=O)CCC(=O)[*:2]; X5 = C[C@@H](/C=C/CC(=O)[*:2])N[*:1]

How the values were obtained:
Assay type in all cases: functional, Mus musculus
[1] = Induction of immune response of T-cell HD13.9 hybridoma in presence of antigen-presenting spleen cells expressing Aq assessed as drug concentration required to induce IL2 secretion after 24 hrs by ELISA
Outline: (§1)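 5 × 10⁴ hybridoma cells co-cultured with 5 × 10⁵ syngeneic spleen cells and glycopeptide at 0, 0.00128, 0.0064, 0.032, 0.16, 0.8, 4, 20 µM for 24 h. Supernatant frozen, then IL-2 measured by sandwich ELISA (rat anti-mouse IL-2 capture and biotin detection, DELFIA read-out) against a recombinant mouse IL-2 standard. Score is the lowest concentration giving IL-2 at 6% of the maximal response to the native CII259-273 glycopeptide reference.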

[2] = Induction of immune response of T-cell HD13.10 hybridoma in presence of antigen-presenting spleen cells expressing Aq assessed as drug concentration required to induce IL2 secretion after 24 hrs by ELISA; outline: as §1
[3] = Induction of immune response of T-cell HNC.1 hybridoma in presence of antigen-presenting spleen cells expressing Aq assessed as drug concentration required to induce IL2 secretion after 24 hrs by ELISA; outline: as §1
[4] = Induction of immune response of T-cell HCQ.2 hybridoma in presence of antigen-presenting spleen cells expressing Aq assessed as drug concentration required to induce IL2 secretion after 24 hrs by ELISA; outline: as §1
[5] = Induction of immune response of T-cell HCQ.3 hybridoma in presence of antigen-presenting spleen cells expressing Aq assessed as drug concentration required to induce IL2 secretion after 24 hrs by ELISA; outline: as §1
[6] = Induction of immune response of T-cell HCQ.6 hybridoma in presence of antigen-presenting spleen cells expressing Aq assessed as drug concentration required to induce IL2 secretion after 24 hrs by ELISA; outline: as §1
[7] = Induction of immune response of T-cell HMIR.2 hybridoma in presence of antigen-presenting spleen cells expressing Aq assessed as drug concentration required to induce IL2 secretion after 24 hrs by ELISA; outline: as §1
[8] = Induction of immune response of T-cell 22a1-7E hybridoma in presence of antigen-presenting spleen cells expressing Aq assessed as drug concentration required to induce IL2 secretion after 24 hrs by ELISA; outline: as §1

Structure (SMILES) | Activity [1] | Activity [2] | Activity [3] | Activity [4] | Activity [5] | Activity [6] | Activity [7] | Activity [8]
CC[C@H](C)[C@H](NC(=O)CN)C(=O)N[C@@H](C)C(=O)CCC(=O)N[C@@H](Cc1ccccc1)C(=O)N[C@@H](CC[C@H](CN)O[C@@H]1O[C@H](CO)[C@H](O)[C@H](O)[C@H]1O)C(=O)NCC(=O)N[C@@H](CCC(=O)O)C(=O)N[C@@H](CCC(N)=O)C(=O)NCC(=O)N1CCC[C@H]1C(=O)N[C@@H](CCCCN)C(=O)NCC(=O)N[C@@H](CCC(=O)O)C(=O)N[C@H](C(=O)O)[C@@H](C)O (H-GI[X2]F[X4]GEQGPKGET-OH) | 0.8 µM | 0.8 µM | 4 µM | 0.8 µM | 0.8 µM | 0.8 µM | 4 µM | 4 µM
CC[C@H](C)[C@H](NC(=O)CN)C(=O)N[C@@H](C)/C=C/CC(=O)N[C@@H](Cc1ccccc1)C(=O)N[C@@H](CC[C@H](CN)O[C@@H]1O[C@H](CO)[C@H](O)[C@H](O)[C@H]1O)C(=O)NCC(=O)N[C@@H](CCC(=O)O)C(=O)N[C@@H](CCC(N)=O)C(=O)NCC(=O)N1CCC[C@H]1C(=O)N[C@@H](CCCCN)C(=O)NCC(=O)N[C@@H](CCC(=O)O)C(=O)N[C@H](C(=O)O)[C@@H](C)O (H-GI[X5]F[X4]GEQGPKGET-OH) |  |  |  | 20 µM | 20 µM | 20 µM |  | 
